Data published in ChEMBL document CHEMBL1131203, “Second generation "peptoid" CCK-B receptor antagonists: identification and development of N-(adamantyloxycarbonyl)-alpha-methyl-(R)-tryptophan derivative (CI-1015) with an improved pharmacokinetic profile” (J Med Chem, 1998).

How the values were obtained:
[1] = Absolute oral bioavailability was evaluated in 100% PEG solution at a dose of 20 mg/kg orally; type: ADME, organism-based; conditions: eutheria, in vivo
Summary of the method: (§1)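 Fasted male Wistar rats, groups of 3–4, given a single 20 mg/kg dose po or iv in the stated vehicle. Heparinized plasma was drawn from a jugular-vein cannula at serial times out to 24 h and assayed by validated HPLC-fluorescence. Absolute bioavailability is the dose-normalized ratio of AUC after po dosing to AUC after iv dosing.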

Mus musculus [2] = test: Concentration in forebrain after intravenous injection evaluated after 20 min. at a dose of 1 mg/kg; type: functional
Summary of the method: (§2)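 Ex vivo binding: mice were dosed iv with compound or vehicle, given either as saline or as 10% EtOH–60% propylene glycol–30% saline. Forebrains were taken at 5, 10 or 20 min, homogenized in HEPES buffer with bacitracin at pH 7.2, and incubated with 50 pM [125I]BH-CCK8s for 2 h at 22 °C. After filtration, bound radioligand was gamma-counted and read against calibration curves prepared in vehicle tissue. Detection limit was about 1 pmol/forebrain. n = 3–13.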

[3] = Absolute oral bioavailability evaluated in 0.5% methylcellulose suspentionat a dose of 20 mg/kg orally; type: ADME, organism-based; conditions: eutheria, in vivo; summary of the method: as §1
[4] = Pharmacokinetic parameter tmax was evaluated in 100% PEG solution at a dose of 20 mg/kg orally; type: ADME, organism-based; design: dose 20 mg/kg, route oral; conditions: in vivo, po
Summary of the method: (§3)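 Fasted male Wistar rats, groups of 3–4, given a single oral 20 mg/kg dose in the stated vehicle. Heparinized plasma was collected from an implanted jugular-vein cannula at serial times out to 24 h, kept frozen, and assayed by validated HPLC-fluorescence. Cmax, tmax, AUC(0–∞) and terminal t1/2 were obtained by noncompartmental analysis. Values are means (%RSD).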

[5] = Pharmacokinetic parameter AUC was evaluated in HP-beta-CD solution at a dose of 20 mg/kg orally; type: ADME, organism-based; design: dose 20 mg/kg, route oral; conditions: in vivo, po; summary of the method: as §3
[6] = Pharmacokinetic parameter AUC was evaluated in 0.5% methylcellulose suspension at a dose of 20 mg/kg orally; type: ADME, organism-based; design: dose 20 mg/kg, route oral; conditions: in vivo, po; summary of the method: as §3
[7] = Maximum plasma concentration was evaluated in 0.5% methylcellulose suspension at a dose of 20 mg/kg orally; type: ADME, organism-based; design: dose 20 mg/kg, route oral; conditions: po; summary of the method: as §3
[8] = Pharmacokinetic parameter half-life was evaluated in HP-beta-CD solution at a dose of 20 mg/kg orally; type: ADME, organism-based; design: dose 20 mg/kg, route oral; conditions: in vivo, po; summary of the method: as §3
[9] = molecular target: T1, Gastrin/cholecystokinin type B receptor (Mus musculus, UniProt P56481); test: Inhibitory concentration against radioligand [125I]Bolton-Hunter labeled CCK-8 to cholecystokinin type B receptor in the mouse cerebral cortex; type: tissue-based
T1 sequence (P56481 whole entry): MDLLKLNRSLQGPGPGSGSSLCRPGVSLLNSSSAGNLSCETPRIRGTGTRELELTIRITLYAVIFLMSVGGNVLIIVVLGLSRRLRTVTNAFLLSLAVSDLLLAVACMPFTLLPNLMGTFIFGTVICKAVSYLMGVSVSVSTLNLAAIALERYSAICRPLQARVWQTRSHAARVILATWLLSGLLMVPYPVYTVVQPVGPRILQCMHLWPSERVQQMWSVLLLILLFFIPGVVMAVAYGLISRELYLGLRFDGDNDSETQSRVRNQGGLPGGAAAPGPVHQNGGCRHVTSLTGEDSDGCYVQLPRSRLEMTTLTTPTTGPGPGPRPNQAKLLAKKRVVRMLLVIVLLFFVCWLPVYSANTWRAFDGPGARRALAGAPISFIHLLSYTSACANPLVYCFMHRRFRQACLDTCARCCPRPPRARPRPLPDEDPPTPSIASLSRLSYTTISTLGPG

Mus musculus [10] = test: Concentration in forebrain after intravenous injection evaluated after 10 min. at a dose of 1 mg/kg; type: functional; summary of the method: as §2
[11] = Pharmacokinetic parameter AUC was evaluated in DMA:H2O solution at a dose of 20 mg/kg orally; type: ADME, organism-based; design: dose 20 mg/kg, route oral; conditions: in vivo, po; summary of the method: as §3
[12] = molecular target: T2, Cholecystokinin receptor type A (Rattus norvegicus, UniProt P30551); test: Inhibitory concentration against radioligand [125I]Bolton-Hunter labeled CCK-8 to cholecystokinin type A receptor in the rat pancreas
T2 sequence (P30551 whole entry): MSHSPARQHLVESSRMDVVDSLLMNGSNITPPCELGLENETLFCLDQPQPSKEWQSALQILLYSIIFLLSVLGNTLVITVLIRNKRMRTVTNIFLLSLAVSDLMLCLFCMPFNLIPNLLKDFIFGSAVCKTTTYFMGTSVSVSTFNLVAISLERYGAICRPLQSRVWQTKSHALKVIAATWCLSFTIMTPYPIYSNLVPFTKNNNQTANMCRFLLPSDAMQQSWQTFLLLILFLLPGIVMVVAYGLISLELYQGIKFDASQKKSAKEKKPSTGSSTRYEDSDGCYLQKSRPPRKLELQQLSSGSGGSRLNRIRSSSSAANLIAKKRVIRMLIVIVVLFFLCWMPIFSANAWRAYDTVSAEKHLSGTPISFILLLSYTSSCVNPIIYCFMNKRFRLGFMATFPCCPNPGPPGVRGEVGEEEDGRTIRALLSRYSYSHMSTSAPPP

[13] = Pharmacokinetic parameter tmax was evaluated in HP-beta-CD solution at a dose of 20 mg/kg orally; type: ADME, organism-based; design: dose 20 mg/kg, route oral; conditions: in vivo, po; summary of the method: as §3
[14] = Maximum plasma concentration evaluated in 100% PEG solution at a dose of 20 mg/kg orally; type: ADME, organism-based; design: dose 20 mg/kg, route oral; conditions: po; summary of the method: as §3
[15] = Pharmacokinetic parameter tmax was evaluated in DMA:H2O solution at a dose of 20 mg/kg orally; type: ADME, organism-based; design: dose 20 mg/kg, route oral; conditions: in vivo, po; summary of the method: as §3
[16] = Pharmacokinetic parameter AUC was evaluated in 100% PEG solution at a dose of 20 mg/kg orally; type: ADME, organism-based; design: dose 20 mg/kg, route oral; conditions: in vivo, po; summary of the method: as §3
Mus musculus [17] = test: Concentration in forebrain after intravenous injection evaluated after 5 min. at a dose of 1 mg/kg; type: functional; summary of the method: as §2
[18] = Oral bioavailability (dosed in HP-beta-CD solution) (dose 20 mg/kg p.o.); type: ADME, organism-based; conditions: eutheria, in vivo; summary of the method: as §1
[19] = Pharmacokinetic parameter tmax evaluated in 0.5% methylcellulose suspension at a dose of 20 mg/kg orally; type: ADME, organism-based; design: dose 20 mg/kg, route oral; conditions: in vivo, po; summary of the method: as §3
[20] = Maximum plasma concentration evaluated in HP-beta-CD solution at a dose of 20 mg/kg orally; type: ADME, organism-based; design: dose 20 mg/kg, route oral; conditions: po; summary of the method: as §3
[21] = Pharmacokinetic parameter half-life was evaluated in DMA:H2O solution at a dose of 20 mg/kg orally; type: ADME, organism-based; design: dose 20 mg/kg, route oral; conditions: in vivo, po; summary of the method: as §3
[22] = Pharmacokinetic parameter half-life was evaluated in 100% PEG solution; type: ADME, organism-based; conditions: in vivo; summary of the method: as §3
[23] = Ratio of IC50 towards CCK-A receptor and CCK-B receptor
[24] = Absolute oral bioavailability was evaluated in DMA:H2O solution at a dose of 20 mg/kg orally; type: ADME, organism-based; conditions: eutheria, in vivo; summary of the method: as §1
[25] = Maximum plasma concentration was evaluated in DMA:H2O solution at a dose of 20 mg/kg orally; type: ADME, organism-based; design: dose 20 mg/kg, route oral; conditions: po; summary of the method: as §3

Structure (SMILES): C[C@](Cc1c[nH]c2ccccc12)(NC(=O)OC1C2CC3CC(C2)CC1C3)C(=O)N[C@H](CO)Cc1ccccc1 (stereo not given in full)
- bioavailability [1]: 9.6%
- Brain level (Mus musculus [2]): 43 pmol/forebrain
- bioavailability [3]: 2%
- Tmax [4]: 2.8 h
- AUC [5]: 1440 ng·h/mL
- AUC [6]: 188 ng·h/mL
- Cmax [7]: 42 ng/mL
- half-life [8]: 1.5 h
- IC50 [9]: 6.3 nM
- Brain level (Mus musculus [10]): 68 pmol/forebrain
- AUC [11]: 890 ng·h/mL
- IC50 [12]: 780 nM
- Tmax [13]: 0.9 h
- Cmax [14]: 167 ng/mL
- Tmax [15]: 1.2 h
- AUC [16]: 886 ng·h/mL
- Brain level (Mus musculus [17]): 40 pmol/forebrain
- bioavailability [18]: 16%
- Tmax [19]: 2.9 h
- Cmax [20]: 416 ng/mL
- half-life [21]: 2.3 h
- half-life [22]: 1.1 h
- Ratio [23]: 123
- bioavailability [24]: 9.6%
- Cmax [25]: 212 ng/mL
